Results from ChEMBL document CHEMBL1155488, “Carbamate derivatives of betulinic acid and betulin with selective cytotoxic activity” (Bioorg Med Chem Lett, 2010).
Active and inactive are the calls of the source. The calls are words filed in the database; no cut-off is given here.

Legend:
A2780 [1] = assay: Cytotoxicity against human A2780 cells after 96 hrs by SRB assay; type: functional, cell-based; details: A2780, 96 h
DLD-1 [2] = assay: Cytotoxicity against human DLD1 cells after 96 hrs by SRB assay; type: functional, cell-based; details: DLD-1, 96 h
HCT-8 [3] = assay: Cytotoxicity against human HCT8 cells after 96 hrs by SRB assay; type: functional, cell-based; details: HCT-8, 96 h
HCT-116 [4] = assay: Cytotoxicity against human HCT116 cells after 96 hrs by SRB assay; type: functional, cell-based; details: HCT-116, 96 h
HT-29 [5] = assay: Cytotoxicity against human HT-29 cells after 96 hrs by SRB assay; type: functional, cell-based; details: HT-29, 96 h
[6] = Cytotoxicity against human Liposarcoma cells after 96 hrs by SRB assay; type: functional, cell-based
MCF7 [7] = assay: Cytotoxicity against human MCF7 cells after 96 hrs by SRB assay; type: functional, cell-based; details: MCF7, 96 h
SW480 [8] = assay: Cytotoxicity against human SW480 cells after 96 hrs by SRB assay; type: functional, cell-based; details: SW480, 96 h
SW-1736 = assay: Cytotoxicity against human SW1736 cells after 96 hrs by SRB assay; type: functional, cell-based; details: SW-1736, 96 h
[9] = Cytotoxicity against human 518A2 cells after 96 hrs by SRB assay; type: functional, cell-based; details: 518A2, 96 h
FaDu [10] = assay: Cytotoxicity against human FADU cells after 96 hrs by SRB assay; type: functional, cell-based
8505C [11] = assay: Cytotoxicity against human 8505C cells after 96 hrs by SRB assay; type: functional, cell-based
[12] = Cytotoxicity against human A253 cells after 96 hrs by SRB assay; type: functional, cell-based; details: A253, 96 h
A-431 [13] = assay: Cytotoxicity against human A431 cells after 96 hrs by SRB assay; type: functional, cell-based; details: A-431, 96 h
A549 [14] = assay: Cytotoxicity against human A549 cells after 96 hrs by SRB assay; type: functional, cell-based; details: A549, 96 h
[15] = Selectivity index, ratio of IC50 for human fibroblast to IC50 for human Liposarcoma cells
Summary of the method: (§1)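 The selectivity index was calculated as the IC50 on human fibroblasts divided by the IC50 on the corresponding tumor cell line.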

HT-29 [16] = assay: Selectivity index, ratio of IC50 for human fibroblast to IC50 for human HT-29 cells; summary of the method: as §1
HCT-116 [17] = assay: Selectivity index, ratio of IC50 for human fibroblast to IC50 for human HCT116 cells; summary of the method: as §1
HCT-8 [18] = assay: Selectivity index, ratio of IC50 for human fibroblast to IC50 for human HCT8 cells; summary of the method: as §1
FaDu [19] = assay: Selectivity index, ratio of IC50 for human fibroblast to IC50 for human FADU cells; summary of the method: as §1
DLD-1 [20] = assay: Selectivity index, ratio of IC50 for human fibroblast to IC50 for human DLD1 cells; summary of the method: as §1
A2780 [21] = assay: Selectivity index, ratio of IC50 for human fibroblast to IC50 for human A2780 cells; summary of the method: as §1
A549 [22] = assay: Selectivity index, ratio of IC50 for human fibroblast to IC50 for human A549 cells; summary of the method: as §1
A-431 [23] = assay: Selectivity index, ratio of IC50 for human fibroblast to IC50 for human A431 cells; summary of the method: as §1
[24] = Selectivity index, ratio of IC50 for human fibroblast to IC50 for human A253 cells; summary of the method: as §1
8505C [25] = assay: Selectivity index, ratio of IC50 for human fibroblast to IC50 for human 8505C cells; summary of the method: as §1
[26] = Selectivity index, ratio of IC50 for human fibroblast to IC50 for human 518A2 cells; summary of the method: as §1
MCF7 [27] = assay: Selectivity index, ratio of IC50 for human fibroblast to IC50 for human MCF7 cells; summary of the method: as §1
SW480 [28] = assay: Selectivity index, ratio of IC50 for human fibroblast to IC50 for human SW480 cells; summary of the method: as §1
[29] = Selectivity index, ratio of IC50 for human fibroblast to IC50 for human SW1736 cells; summary of the method: as §1
[30] = Cytotoxicity against human fibroblast after 96 hrs by SRB assay; type: cell-based
[31] = Cytotoxicity against human fibroblast at 100 uM after 96 hrs by SRB assay; type: cell-based
A549 [32] = assay: Induction of apoptosis in human A549 cells assessed as DNA fragmentation at equitoxic IC90 after 24 hrs by agarose gel electrophoresis

Molecule C=C(C)[C@@H]1CC[C@]2(COC(=O)Nc3ccccc3)CC[C@]3(C)[C@H](CC[C@@H]4[C@@]5(C)CC[C@H](OC(=O)Nc6ccccc6)C(C)(C)[C@@H]5CC[C@]43C)[C@@H]12 [BIS(PHENYLCARBAMATE)BETULIN] has an IC50 (A2780 [1]) of 80.6 µM, an IC50 (DLD-1 [2]) of over 100 µM and an IC50 (HCT-8 [3]) of over 100 µM. It also gave an IC50 (HCT-116 [4]) of over 100 µM, an IC50 (HT-29 [5]) of 69.2 µM and an IC50 [6] of over 100 µM. It also gave an IC50 (MCF7 [7]) of over 100 µM, an IC50 (SW480 [8]) of over 100 µM and an IC50 (SW-1736) of over 100 µM. The IC50 [9] was over 100 µM, the IC50 (FaDu [10]) was over 100 µM and the IC50 (8505C [11]) was over 100 µM. The IC50 [12] was over 100 µM, the IC50 (A-431 [13]) was over 100 µM and the IC50 (A549 [14]) was over 100 µM.
With C=C(C)[C@@H]1CC[C@]2(C(=O)O)CC[C@]3(C)[C@H](CC[C@@H]4[C@@]5(C)CC[C@H](OC(=O)Nc6ccccc6)C(C)(C)[C@@H]5CC[C@]43C)[C@@H]12 the IC50 (A2780 [1]) was 24.8 µM, the IC50 (DLD-1 [2]) was 26.3 µM and the IC50 (HCT-8 [3]) was 25.2 µM. It also gave an IC50 (HCT-116 [4]) of 21.4 µM, an IC50 (HT-29 [5]) of 31.6 µM and an IC50 [6] of 51.9 µM. For the same molecule, the IC50 (MCF7 [7]) was 47.9 µM, the IC50 (SW480 [8]) was 41.1 µM and the IC50 (SW-1736) was 18.8 µM. It also gave an IC50 [9] of 51.5 µM, an IC50 (FaDu [10]) of 24.2 µM and an IC50 (8505C [11]) of 39.6 µM. The IC50 [12] was 34.7 µM, the IC50 (A-431 [13]) was 26.7 µM and the IC50 (A549 [14]) was 22.4 µM.
In the case of C=C(C)[C@@H]1CC[C@]2(COC(C)=O)CC[C@]3(C)[C@H](CC[C@@H]4[C@@]5(C)CC[C@H](O)C(C)(C)[C@@H]5CC[C@]43C)[C@@H]12, the IC50 (A2780 [1]) is reported as 11.7 µM, the IC50 (DLD-1 [2]) is reported as 13.1 µM and the IC50 (HCT-8 [3]) is reported as 18 µM. For the same molecule, the IC50 (HCT-116 [4]) was 10.7 µM, the IC50 (HT-29 [5]) was 11 µM and the IC50 [6] was 15.5 µM. It also gave an IC50 (MCF7 [7]) of 11.4 µM, an IC50 (SW480 [8]) of 13.7 µM and an IC50 (SW-1736) of 12 µM. It also gave an IC50 [9] of 15.8 µM, an IC50 (FaDu [10]) of 14 µM and an IC50 (8505C [11]) of 14.7 µM. The IC50 [12] was 12.9 µM, the IC50 (A-431 [13]) was 12.2 µM and the IC50 (A549 [14]) was 14.4 µM.
For C=C(C)[C@@H]1CC[C@]2(C(=O)O)CC[C@]3(C)[C@H](CC[C@@H]4[C@@]5(C)CC[C@H](O)C(C)(C)[C@@H]5CC[C@]43C)[C@@H]12 [BETULINIC ACID], the IC50 (A2780 [1]) was 11.1 µM, the IC50 (DLD-1 [2]) was 11.9 µM and the IC50 (HCT-8 [3]) was 13.1 µM. The IC50 (HCT-116 [4]) was 10.8 µM, the IC50 (HT-29 [5]) was 13.9 µM and the IC50 [6] was 12.1 µM. For the same molecule, the IC50 (MCF7 [7]) was 12.3 µM, the IC50 (SW480 [8]) was 6.48 µM and the IC50 (SW-1736) was 13.1 µM. The “Ratio IC50” value [15] was 1.72, the “Ratio IC50” value (HT-29 [16]) was 1.49 and the “Ratio IC50” value (HCT-116 [17]) was 1.93. The “Ratio IC50” value (HCT-8 [18]) was 1.59, the “Ratio IC50” value (FaDu [19]) was 2.04 and the “Ratio IC50” value (DLD-1 [20]) was 1.75. For the same molecule, the “Ratio IC50” value (A2780 [21]) was 1.88, the “Ratio IC50” value (A549 [22]) was 1.87 and the “Ratio IC50” value (A-431 [23]) was 1.65. The “Ratio IC50” value [24] was 2.27, the “Ratio IC50” value (8505C [25]) was 2.87 and the “Ratio IC50” value [26] was 2.56. The “Ratio IC50” value (MCF7 [27]) was 1.7, the “Ratio IC50” value (SW480 [28]) was 3.21 and the “Ratio IC50” value [29] was 1.59. The IC50 [30] was 20.8 µM, the IC50 [9] was 8.13 µM and the IC50 (FaDu [10]) was 10.2 µM. The IC50 (8505C [11]) was 7.26 µM, the IC50 [12] was 9.18 µM and the IC50 (A-431 [13]) was 12.6 µM. It also gave an IC50 (A549 [14]) of 11.1 µM.
Molecule C=C(C)[C@@H]1CC[C@]2(COC(=O)NCC)CC[C@]3(C)[C@H](CC[C@@H]4[C@@]5(C)CC[C@H](OC(=O)NCC)C(C)(C)[C@@H]5CC[C@]43C)[C@@H]12 [BIS(ETHYLCARBAMATE)BETULIN] has an IC50 (A2780 [1]) of 4.37 µM, an IC50 (DLD-1 [2]) of 8.32 µM and an IC50 (HCT-8 [3]) of 3.91 µM. For the same molecule, the IC50 (HCT-116 [4]) was 3.84 µM, the IC50 (HT-29 [5]) was 6.2 µM and the IC50 [6] was 12 µM. It also gave an IC50 (MCF7 [7]) of 17.7 µM, an IC50 (SW480 [8]) of 2.77 µM and an IC50 (SW-1736) of 3.6 µM. For the same molecule, the “Ratio IC50” value [15] was over 8.31, the “Ratio IC50” value (HT-29 [16]) was over 16.13 and the “Ratio IC50” value (HCT-116 [17]) was over 26.04. For the same molecule, the “Ratio IC50” value (HCT-8 [18]) was over 25.58, the “Ratio IC50” value (FaDu [19]) was over 12.69 and the “Ratio IC50” value (DLD-1 [20]) was over 12.02. For the same molecule, the “Ratio IC50” value (A2780 [21]) was over 22.88, the “Ratio IC50” value (A549 [22]) was over 34.36 and the “Ratio IC50” value (A-431 [23]) was over 16.45. The “Ratio IC50” value [24] was over 10.3, the “Ratio IC50” value (8505C [25]) was over 10.65 and the “Ratio IC50” value [26] was over 12.22. The “Ratio IC50” value (MCF7 [27]) was over 5.65, the “Ratio IC50” value (SW480 [28]) was over 36.1 and the “Ratio IC50” value [29] was over 26.32. The IC50 [30] was over 100 µM, the Activity [31] was “Non-toxic” and the IC50 [9] was 8.18 µM. It also gave an IC50 (FaDu [10]) of 7.88 µM, an IC50 (8505C [11]) of 9.39 µM and an IC50 [12] of 9.71 µM. For the same molecule, the IC50 (A-431 [13]) was 6.08 µM, the IC50 (A549 [14]) was 2.91 µM and the Activity (A549 [32]) was “Active”.
Work on C=C(C)[C@@H]1CC[C@]2(COC(C)=O)CC[C@]3(C)[C@H](CC[C@@H]4[C@@]5(C)CC[C@H](OC(=O)Nc6ccccc6)C(C)(C)[C@@H]5CC[C@]43C)[C@@H]12 yielded an IC50 (A2780 [1]) of 84.2 µM, an IC50 (DLD-1 [2]) of over 100 µM and an IC50 (HCT-8 [3]) of over 100 µM. It also gave an IC50 (HCT-116 [4]) of over 100 µM, an IC50 (HT-29 [5]) of 76.4 µM and an IC50 [6] of over 100 µM. The IC50 (MCF7 [7]) was over 100 µM, the IC50 (SW480 [8]) was over 100 µM and the IC50 (SW-1736) was over 100 µM. The IC50 [9] was over 100 µM, the IC50 (FaDu [10]) was over 100 µM and the IC50 (8505C [11]) was over 100 µM. The IC50 [12] was over 100 µM, the IC50 (A-431 [13]) was over 100 µM and the IC50 (A549 [14]) was over 100 µM.
